Test results: ChEMBL document CHEMBL1914421, “Aminomethyltetrazoles as potential inhibitors of the γ-aminobutyric acid transporters mGAT1-mGAT4: synthesis and biological evaluation” (Bioorg Med Chem, 2011)
pIC50: −log10 of the molar value.

Tests used:
HEK293 = assay: Residual mouse GAT4-mediated [3H]GABA uptake expressed in human HEK cells at 100 uM
[1] = molecular target: Sodium- and chloride-dependent GABA transporter 1 (Mus musculus) (UniProt P31648); assay: Residual mouse GAT1-mediated [3H]GABA uptake expressed in human HEK cells at 100 uM; conditions: HEK293
[2] = Inhibition of mouse GAT4-mediated [3H]GABA uptake expressed in human HEK cells; format: cell-based; conditions: HEK293
Outline: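 Specific [3H]GABA uptake was measured at the murine transporter subtype, and results are given as pIC50 ± SEM from three independent experiments, each run in triplicate.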

[3] = system: betaine/GABA transporter BGT-1 (Slc6a12, Mus musculus); assay: Residual mouse GAT2-mediated [3H]GABA uptake expressed in human HEK cells at 100 uM; conditions: HEK293
[4] = system: GABA transporter Slc6a13 (Mus musculus); assay: Residual mouse GAT3-mediated [3H]GABA uptake expressed in human HEK cells at 100 uM; conditions: HEK293
[5] = molecular target: Sodium- and chloride-dependent GABA transporter 1 (Mus musculus) (UniProt P31648); assay: Residual mouse GAT1-mediated [3H]GABA uptake expressed in human HEK cells at 1 mM; conditions: HEK293
[6] = system: betaine/GABA transporter BGT-1 (Slc6a12, Mus musculus); assay: Residual mouse GAT2-mediated [3H]GABA uptake expressed in human HEK cells at 1 mM; conditions: HEK293
[7] = molecular target: T1, GABA transporter 4 (Mus musculus) (UniProt P31650); assay: Residual mouse GAT4-mediated [3H]GABA uptake expressed in human HEK cells at 1 mM; conditions: HEK293
T1 sequence (whole entry): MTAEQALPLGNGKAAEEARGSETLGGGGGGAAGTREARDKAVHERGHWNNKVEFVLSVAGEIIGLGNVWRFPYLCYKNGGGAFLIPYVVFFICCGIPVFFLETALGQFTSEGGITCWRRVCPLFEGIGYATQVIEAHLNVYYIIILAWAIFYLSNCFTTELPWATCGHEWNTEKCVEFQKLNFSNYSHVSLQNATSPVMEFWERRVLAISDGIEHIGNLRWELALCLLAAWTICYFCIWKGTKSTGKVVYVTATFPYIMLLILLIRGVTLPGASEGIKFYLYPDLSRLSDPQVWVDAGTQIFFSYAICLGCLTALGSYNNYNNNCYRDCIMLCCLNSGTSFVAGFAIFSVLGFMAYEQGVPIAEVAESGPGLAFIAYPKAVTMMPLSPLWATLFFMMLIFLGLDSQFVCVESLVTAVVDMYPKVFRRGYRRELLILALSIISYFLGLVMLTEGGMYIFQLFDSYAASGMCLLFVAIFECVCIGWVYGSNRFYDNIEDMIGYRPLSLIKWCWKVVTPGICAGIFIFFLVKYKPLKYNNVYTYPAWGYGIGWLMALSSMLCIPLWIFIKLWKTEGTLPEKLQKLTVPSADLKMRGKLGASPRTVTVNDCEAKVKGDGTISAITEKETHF

[8] = system: GABA transporter Slc6a13 (Mus musculus); assay: Residual mouse GAT3-mediated [3H]GABA uptake expressed in human HEK cells at 1 mM; conditions: HEK293
[9] = Inhibition of GAT mediated [3H]GABA uptake in rat brain synaptosomes; format: subcellular
[10] = molecular target: T2, Sodium- and chloride-dependent GABA transporter 1 (Mus musculus, UniProt P31648); assay: Inhibition of mouse GAT1-mediated [3H]GABA uptake expressed in BHK cells; format: cell-based
[11] = molecular target: T2, Sodium- and chloride-dependent GABA transporter 1; assay: Inhibition of mouse GAT1-mediated [3H]GABA uptake expressed in human HEK cells; format: cell-based, HEK293
Outline: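 Specific [3H]GABA uptake measured at murine GAT1. Inhibition reported as pIC50 ± SEM from three independent experiments, each run in triplicate. Where stated, some values are the mean of two independent experiments, or one experiment in triplicate.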

GABA transporter 4 = molecular target: T3, GABA transporter 4 (Mus musculus, UniProt P31650); assay: Inhibition of mouse GAT4-mediated [3H]GABA uptake expressed in BHK cells; format: cell-based
T3 sequence (P31650 whole entry): T1 sequence (whole entry)

Mus musculus [12] = species: Mus musculus; assay: Selectivity ratio of IC50 for mouse GAT3 to IC50 for mouse GAT1
Mus musculus [13] = species: Mus musculus; assay: Selectivity ratio of IC50 for mouse GAT3 to IC50 for mouse GAT4

Structure (SMILES) | level, % of control (HEK293) [%] | residual activity [1] [%] | pIC50 [2] | residual activity [3] [%] | residual activity [4] [%] | also measured
c1ccc(Cn2nnnc2CNCCCC(c2ccccc2)c2ccccc2)cc1 | 49.6 | 68.1 |  |  |  | 
c1ccc(C(NCc2nnnn2C2CCCCC2)c2ccccc2)cc1 |  | 54.8 | 4.54 |  |  | 
C(CCNCc1nnnn1C1CCCCC1)=C(c1ccccc1)c1ccccc1 | 58.2 | 64.5 |  | 69.5 |  | 
c1ccc(C(NCc2nnn[nH]2)c2ccccc2)cc1 | 85.4 | 69.7 |  | 94.2 | 94.2 | 
NCc1nnn[nH]1 |  |  |  |  |  | residual activity [5]: 85.1%; residual activity [6]: 59.4%; residual activity [7]: 78.9%; residual activity [8]: 66.5%
C(CNCc1nnnn1C1CCCCC1)=C(c1ccccc1)c1ccccc1 |  | 62.9 | 4.29 |  |  | 
c1ccc(C(CCCNCc2nnn[nH]2)c2ccccc2)cc1 | 87.4 | 82 |  | 89.3 | 75.1 | 
CC(C)(C)CC(C)(C)n1nnnc1CNCC(c1ccccc1)c1ccccc1 |  | 83.3 | 4.17 | 63.5 | 53.8 | 
C(CCNCc1nnnn1Cc1ccccc1)=C(c1ccccc1)c1ccccc1 | 53.1 | 69.4 |  | 84.1 | 53.5 | 
C(CCNCc1nnn[nH]1)=C(c1ccccc1)c1ccccc1 | 101 | 86.1 |  | 76.9 | 73.8 | 
C(CNCc1nnn[nH]1)=C(c1ccccc1)c1ccccc1 | 79.6 | 80.5 |  | 82 | 46.2 | 
NCCNCc1nnn[nH]1 |  |  |  |  |  | residual activity [5]: 81.7%; residual activity [6]: 80%; residual activity [7]: 60.7%; residual activity [8]: 86.3%
CC(C)(C)CC(C)(C)n1nnnc1CN1CCOCC1 | 90.5 | 73.4 |  | 99 | 63.3 | 
c1ccc(C(CNCc2nnnn2C2CCCCC2)c2ccccc2)cc1 |  | 59.1 | 4.35 | 75.9 |  | 
CCCCNCc1nnn[nH]1 | 71.5 | 105 |  | 65.3 | 74 | 
C1CC(c2nnn[nH]2)CCN1 |  |  |  |  |  | pIC50 [9]: > 4.00
c1ccc(Cn2nnnc2CNCCC(c2ccccc2)c2ccccc2)cc1 |  | 73.9 | 4.20 | 61.6 | 51.7 | 
NCCCc1nnn[nH]1 |  |  |  |  |  | pIC50 [9]: > 4.00
c1ccc(C(CCCNCc2nnnn2C2CCCCC2)c2ccccc2)cc1 | 43.2 | 70.6 |  |  |  | 
CC(C)(C)CC(C)(C)n1nnnc1CNCCCn1c2ccccc2c2ccccc21 | 59.7 | 75.1 |  | 72.6 | 68.8 | 
C1CN(Cc2nnn[nH]2)CCN1 |  |  |  |  |  | residual activity [5]: 90%; residual activity [6]: 75.4%; residual activity [7]: 101%; residual activity [8]: 102%

Structure (SMILES) | level, % of control (HEK293) [%] | residual activity [1] [%] | pIC50 [2] | residual activity [3] [%] | residual activity [4] [%] | also measured
C1=C(c2nnn[nH]2)CCNC1 |  |  |  |  |  | pIC50 [9]: > 4.00
CC(C)(C)CC(C)(C)n1nnnc1CNCCCC(c1ccccc1)c1ccccc1 |  | 63.8 | 4.53 |  |  | 
NCCc1nnn[nH]1 |  |  |  |  |  | pIC50 [9]: > 4.00
CC(C)(C)CC(C)(C)n1nnnc1CNCCC=C(c1ccccc1)c1ccccc1 |  | 75.4 | 4.74 | 54.9 |  | 
COc1ccccc1C1(O)CCN(CCCn2c3ccccc3c3ccccc32)CC1 |  |  | 4.78 |  |  | pIC50 [10]: 4.72; pIC50 [11]: 4.99; pIC50 (GABA transporter 4): 4.82
CC(C)(C)CC(C)(C)n1nnnc1CNCCN |  |  |  |  |  | residual activity [5]: 133%; residual activity [6]: 142%; residual activity [7]: 92.5%; residual activity [8]: 71.1%
C(CNCc1nnnn1Cc1ccccc1)=C(c1ccccc1)c1ccccc1 |  | 57.3 | 4.38 |  |  | 
CC(C)(C)CC(C)(C)n1nnnc1CNC(c1ccccc1)c1ccccc1 | 56.9 | 85.6 |  | 81.4 |  | 
c1ccc(Cn2nnnc2CNC(c2ccccc2)c2ccccc2)cc1 | 57.2 | 81.1 |  | 84.5 |  | 
C1CNCC(c2nnn[nH]2)C1 (stereo not given) |  |  |  |  |  | pIC50 [9]: > 4.00
c1ccc(C(CCNCc2nnnn2C2CCCCC2)c2ccccc2)cc1 |  | 54.6 | 4.46 |  |  | 
c1ccc(C(CCNCc2nnn[nH]2)c2ccccc2)cc1 | 80.5 | 100 |  | 53.2 | 72.6 | 
CC(C)(C)CC(C)(C)n1nnnc1CNCCC(c1ccccc1)c1ccccc1 |  | 70.7 | 4.53 | 77.1 |  | Ratio IC50 (Mus musculus [12]): 12; Ratio IC50 (Mus musculus [13]): 4
c1ccc2c(c1)c1ccccc1n2CCCNCc1nnn[nH]1 | 78.7 | 86.3 |  | 81.6 | 83.6 | 
CC(C)(C)CC(C)(C)n1nnnc1CNCC=C(c1ccccc1)c1ccccc1 |  | 65.7 | 4.58 |  |  | 
NCC(=O)O |  |  |  |  |  | residual activity [5]: 83.1%; residual activity [7]: 69.7%
c1ccc(Cn2nnnc2CNCC(c2ccccc2)c2ccccc2)cc1 | 52.3 | 72.4 |  | 67.1 |  | 
c1ccc(C(CNCc2nnn[nH]2)c2ccccc2)cc1 | 71.2 | 48.2 |  | 85.8 | 63.5 | 
CCCCNCc1nnnn1C(C)(C)CC(C)(C)C |  | 83.3 | 4.31 | 60.3 | 49 | 
C1CN(Cc2nnn[nH]2)CCO1 |  |  |  |  |  | residual activity [5]: 90.6%; residual activity [6]: 88%; residual activity [7]: 90.8%; residual activity [8]: 87.8%
CC(C)(C)CC(C)(C)n1nnnc1CN1CCNCC1 | 78.4 | 90.2 |  | 106 | 81.4 | 
